From ChEMBL document CHEMBL3098105, “7,7'-Diazaindirubin--a small molecule inhibitor of casein kinase 2 in vitro and in cells” (Bioorg Med Chem, 2014)

What was measured:
[1] = target: Serine/threonine-protein kinase BRSK2 (Homo sapiens) (UniProt Q8IWQ3); test: Inhibition of human BrSK2 assessed as residual activity at 1 uM relative to control
[2] = target: Insulin-like growth factor 1 receptor (Homo sapiens) (UniProt P08069); test: Inhibition of IGF1-R (unknown origin) assessed as residual activity at 10 uM relative to control
[3] = target: SRSF protein kinase 1 (Homo sapiens) (UniProt Q96SB4); test: Inhibition of human SRPK1 assessed as residual activity at 1 uM relative to control
Sequence of SRSF protein kinase 1 (Homo sapiens) (Q96SB4 whole entry): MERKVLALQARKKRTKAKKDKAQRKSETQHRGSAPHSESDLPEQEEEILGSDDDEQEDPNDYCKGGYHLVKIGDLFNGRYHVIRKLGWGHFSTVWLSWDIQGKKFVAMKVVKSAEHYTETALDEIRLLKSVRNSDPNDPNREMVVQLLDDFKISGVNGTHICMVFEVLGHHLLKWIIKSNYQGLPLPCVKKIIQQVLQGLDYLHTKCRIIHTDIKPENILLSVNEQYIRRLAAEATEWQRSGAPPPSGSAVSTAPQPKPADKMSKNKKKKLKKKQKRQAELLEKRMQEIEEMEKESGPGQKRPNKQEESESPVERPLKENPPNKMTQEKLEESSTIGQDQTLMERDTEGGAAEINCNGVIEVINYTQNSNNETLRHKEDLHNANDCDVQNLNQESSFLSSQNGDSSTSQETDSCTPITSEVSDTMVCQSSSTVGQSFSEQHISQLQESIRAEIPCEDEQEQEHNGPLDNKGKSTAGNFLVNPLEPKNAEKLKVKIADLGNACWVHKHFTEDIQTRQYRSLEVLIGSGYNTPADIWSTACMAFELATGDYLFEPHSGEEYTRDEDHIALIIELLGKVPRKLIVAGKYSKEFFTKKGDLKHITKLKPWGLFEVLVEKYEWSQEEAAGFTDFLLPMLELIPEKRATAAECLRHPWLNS

[4] = target: BDNF/NT-3 growth factors receptor (Homo sapiens) (UniProt Q16620); test: Inhibition of human TrkB assessed as residual activity at 1 uM relative to control
[5] = target: Serine/threonine-protein kinase 24 (Homo sapiens) (UniProt Q9Y6E0); test: Inhibition of human MST3 assessed as residual activity at 1 uM relative to control
[6] = target: PAS domain-containing serine/threonine-protein kinase (Homo sapiens) (UniProt Q96RG2); test: Inhibition of human PASK assessed as residual activity at 1 uM relative to control
[7] = target: T1, Aurora kinase A (Homo sapiens) (UniProt O14965); test: Inhibition of Aurora-A (unknown origin) assessed as residual activity at 10 uM relative to control
T1 sequence (whole entry): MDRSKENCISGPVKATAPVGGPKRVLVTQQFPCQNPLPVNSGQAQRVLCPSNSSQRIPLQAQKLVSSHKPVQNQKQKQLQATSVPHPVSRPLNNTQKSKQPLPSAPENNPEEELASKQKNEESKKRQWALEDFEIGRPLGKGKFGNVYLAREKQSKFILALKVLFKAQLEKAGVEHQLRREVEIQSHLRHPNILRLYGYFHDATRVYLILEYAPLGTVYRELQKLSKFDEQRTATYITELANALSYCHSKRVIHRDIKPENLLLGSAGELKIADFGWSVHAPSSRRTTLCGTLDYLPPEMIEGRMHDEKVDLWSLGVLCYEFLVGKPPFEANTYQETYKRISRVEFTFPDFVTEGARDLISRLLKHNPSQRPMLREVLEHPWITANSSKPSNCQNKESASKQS

[8] = target: Serine/threonine-protein kinase ULK2 (Homo sapiens) (UniProt Q8IYT8); test: Inhibition of human ULK2 assessed as residual activity at 1 uM relative to control
SNB-19 = test: Antiproliferative activity against human SNB19 cells after 3 days by sulforhodamine B assay; assay type: functional; conditions: SNB-19, 72 h
[9] = target: Protein kinase C gamma type (Homo sapiens) (UniProt P05129); test: Inhibition of human PKCgamma assessed as residual activity at 1 uM relative to control
MCF7 = test: Cell cycle arrest in human MCF7 cells assessed as accumulation at S phase at 1 uM after 24 hrs using propidium iodide staining by FACS analysis (reference value: 18.59%); assay type: functional
[10] = target: Dual specificity tyrosine-phosphorylation-regulated kinase 2 (Homo sapiens) (UniProt Q92630); test: Inhibition of human DYRK2 assessed as residual activity at 1 uM relative to control
[11] = target: Protein kinase C iota type (Homo sapiens) (UniProt P41743); test: Inhibition of human PKCiota assessed as residual activity at 1 uM relative to control
Sequence of Protein kinase C iota type (Homo sapiens) (P41743 whole entry): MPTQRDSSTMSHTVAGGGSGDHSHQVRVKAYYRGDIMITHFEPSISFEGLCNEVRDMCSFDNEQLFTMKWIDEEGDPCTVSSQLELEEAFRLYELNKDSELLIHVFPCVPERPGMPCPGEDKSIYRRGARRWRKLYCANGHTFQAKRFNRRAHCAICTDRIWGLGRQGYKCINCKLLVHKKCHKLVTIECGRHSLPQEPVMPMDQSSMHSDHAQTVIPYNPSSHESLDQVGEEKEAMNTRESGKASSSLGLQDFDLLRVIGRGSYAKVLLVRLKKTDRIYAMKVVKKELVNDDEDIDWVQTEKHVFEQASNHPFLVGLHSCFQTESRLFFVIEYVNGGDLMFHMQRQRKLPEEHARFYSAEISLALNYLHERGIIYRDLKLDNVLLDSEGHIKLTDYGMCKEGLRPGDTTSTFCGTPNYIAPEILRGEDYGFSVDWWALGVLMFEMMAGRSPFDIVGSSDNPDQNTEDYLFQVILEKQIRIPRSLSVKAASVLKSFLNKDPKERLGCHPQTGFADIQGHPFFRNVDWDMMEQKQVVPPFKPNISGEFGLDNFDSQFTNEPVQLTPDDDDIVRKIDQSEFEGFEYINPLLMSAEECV

[12] = target: Rho-associated protein kinase 1 (Homo sapiens) (UniProt Q13464); test: Inhibition of human ROCK-1 assessed as residual activity at 1 uM relative to control
[13] = target: cGMP-dependent protein kinase 1 (Homo sapiens) (UniProt Q13976); test: Inhibition of human PKG1beta assessed as residual activity at 1 uM relative to control
Sequence of cGMP-dependent protein kinase 1 (Homo sapiens) (Q13976 whole entry): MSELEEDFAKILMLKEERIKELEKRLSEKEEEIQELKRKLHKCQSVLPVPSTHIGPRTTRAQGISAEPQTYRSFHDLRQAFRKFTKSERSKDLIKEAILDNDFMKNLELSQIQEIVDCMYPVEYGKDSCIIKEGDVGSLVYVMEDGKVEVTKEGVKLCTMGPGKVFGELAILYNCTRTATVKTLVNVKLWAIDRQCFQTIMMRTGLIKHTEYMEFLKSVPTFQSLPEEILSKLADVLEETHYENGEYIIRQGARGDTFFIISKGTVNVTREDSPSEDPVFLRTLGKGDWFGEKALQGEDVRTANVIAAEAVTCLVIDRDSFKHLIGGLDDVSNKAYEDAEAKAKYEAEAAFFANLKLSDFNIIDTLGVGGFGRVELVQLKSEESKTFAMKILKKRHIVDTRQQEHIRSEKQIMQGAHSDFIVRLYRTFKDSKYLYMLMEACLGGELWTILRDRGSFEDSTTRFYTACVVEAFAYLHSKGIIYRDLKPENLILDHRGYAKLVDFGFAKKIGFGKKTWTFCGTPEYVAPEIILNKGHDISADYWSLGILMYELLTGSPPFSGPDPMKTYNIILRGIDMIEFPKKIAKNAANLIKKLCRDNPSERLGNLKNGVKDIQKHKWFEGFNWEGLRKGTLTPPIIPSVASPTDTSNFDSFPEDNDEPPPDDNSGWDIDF

[14] = target: Serine/threonine-protein kinase PLK2 (Homo sapiens) (UniProt Q9NYY3); test: Inhibition of human Snk assessed as residual activity at 1 uM relative to control
Sequence of Serine/threonine-protein kinase PLK2 (Homo sapiens) (Q9NYY3 whole entry, looked up): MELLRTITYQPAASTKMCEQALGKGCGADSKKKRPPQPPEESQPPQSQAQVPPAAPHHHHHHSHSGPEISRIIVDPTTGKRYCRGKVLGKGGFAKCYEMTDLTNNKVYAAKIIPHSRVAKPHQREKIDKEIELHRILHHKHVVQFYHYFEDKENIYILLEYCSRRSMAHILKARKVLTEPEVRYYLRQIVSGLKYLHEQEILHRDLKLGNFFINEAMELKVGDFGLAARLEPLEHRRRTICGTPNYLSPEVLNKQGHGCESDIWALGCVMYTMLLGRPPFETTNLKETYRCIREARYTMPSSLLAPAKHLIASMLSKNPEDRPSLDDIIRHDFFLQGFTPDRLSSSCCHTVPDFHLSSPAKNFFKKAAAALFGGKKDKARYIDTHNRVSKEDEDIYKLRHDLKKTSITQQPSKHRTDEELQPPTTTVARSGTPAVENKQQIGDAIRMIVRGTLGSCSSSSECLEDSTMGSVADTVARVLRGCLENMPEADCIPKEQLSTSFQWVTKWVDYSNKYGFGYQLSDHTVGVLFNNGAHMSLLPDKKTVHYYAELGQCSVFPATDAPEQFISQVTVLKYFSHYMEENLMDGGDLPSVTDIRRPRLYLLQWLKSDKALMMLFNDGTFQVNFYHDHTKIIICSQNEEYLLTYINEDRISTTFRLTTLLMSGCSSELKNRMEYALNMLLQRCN

[15] = Antiproliferative activity against human OVCAR5 cells after 3 days by sulforhodamine B assay; assay type: functional; conditions: OVCAR-5, 72 h
Summary of the method: (§1)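 Tested in the NCI 60 cell line panel. GI50 is the concentration giving 50% inhibition of cell growth, and values are the mean of two series of tests.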

[16] = target: Serine/threonine-protein kinase BRSK1 (Homo sapiens) (UniProt Q8TDC3); test: Inhibition of human BrSK1 assessed as residual activity at 1 uM relative to control
[17] = target: Interleukin-1 receptor-associated kinase 4 (Homo sapiens) (UniProt Q9NWZ3); test: Inhibition of human IRAK4 assessed as residual activity at 1 uM relative to control
Sequence of Interleukin-1 receptor-associated kinase 4 (Homo sapiens) (Q9NWZ3 whole entry): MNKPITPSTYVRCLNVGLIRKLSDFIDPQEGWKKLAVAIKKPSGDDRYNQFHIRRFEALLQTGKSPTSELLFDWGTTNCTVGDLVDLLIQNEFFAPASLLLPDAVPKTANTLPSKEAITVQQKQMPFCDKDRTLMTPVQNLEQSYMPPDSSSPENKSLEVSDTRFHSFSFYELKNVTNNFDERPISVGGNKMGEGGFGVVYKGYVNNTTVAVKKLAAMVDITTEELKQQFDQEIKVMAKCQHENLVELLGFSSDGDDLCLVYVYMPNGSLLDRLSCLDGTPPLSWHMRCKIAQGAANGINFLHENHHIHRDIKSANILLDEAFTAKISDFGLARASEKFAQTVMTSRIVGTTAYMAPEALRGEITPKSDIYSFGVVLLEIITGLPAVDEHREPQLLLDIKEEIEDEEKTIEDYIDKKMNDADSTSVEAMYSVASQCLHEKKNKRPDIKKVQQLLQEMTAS

[18] = target: Inhibitor of nuclear factor kappa-B kinase subunit alpha (Homo sapiens) (UniProt O15111); test: Inhibition of human IKKalpha assessed as residual activity at 1 uM relative to control
[19] = target: Tyrosine-protein kinase JAK2 (Homo sapiens) (UniProt O60674); test: Inhibition of human JAK2 assessed as residual activity at 1 uM relative to control
[20] = target: Proto-oncogene tyrosine-protein kinase ROS (Homo sapiens) (UniProt P08922); test: Inhibition of human Ros assessed as residual activity at 1 uM relative to control
[21] = target: Mitogen-activated protein kinase 8 (Homo sapiens) (UniProt P45983); test: Inhibition of human JNK1alpha1 assessed as residual activity at 1 uM relative to control
HT-29 = test: Antiproliferative activity against human HT-29 cells after 3 days by SRB assay; assay type: functional, cell-based; conditions: HT-29, 72 h
Summary of the method: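 Cells grown at 37 °C, 5% CO2, with 10% heat-inactivated FBS: LXFL529L in RPMI 1640, MCF7 and HT29 in DMEM. Seeded, allowed 24 h growth, then exposed to the drug at various concentrations for 3 days in serum medium. Fixed with TCA for 1 h at 4 °C, stained with 0.4% SRB, eluted in 10 mM Tris pH 10.5, read at 570 nm as % T/C. IC50 taken from dose–response curves of at least three independent experiments.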

[22] = target: Platelet-derived growth factor receptor alpha (Homo sapiens) (UniProt P16234); test: Inhibition of human PDGFRalpha assessed as residual activity at 1 uM relative to control
[23] = target: Cyclin-dependent kinase 5/CDK5 activator 1 (Homo sapiens) (UniProt Q00535+Q15078); test: Inhibition of human CDK5/p35 assessed as residual activity at 1 uM relative to control; assay type: protein-complex assay
Sequence of Cyclin-dependent kinase 5/CDK5 activator 1 (Homo sapiens) (Q00535 whole entry): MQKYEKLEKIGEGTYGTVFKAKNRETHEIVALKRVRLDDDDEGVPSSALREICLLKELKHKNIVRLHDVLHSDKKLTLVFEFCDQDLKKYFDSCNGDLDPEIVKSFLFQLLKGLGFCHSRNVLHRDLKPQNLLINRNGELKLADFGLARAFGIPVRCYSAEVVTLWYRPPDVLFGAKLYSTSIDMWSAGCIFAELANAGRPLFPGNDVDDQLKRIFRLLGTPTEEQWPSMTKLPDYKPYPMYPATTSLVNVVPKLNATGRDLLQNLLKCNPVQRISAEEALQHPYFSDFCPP
Sequence of Cyclin-dependent kinase 5/CDK5 activator 1 (Homo sapiens) (Q15078 99-307 partner limits assumed): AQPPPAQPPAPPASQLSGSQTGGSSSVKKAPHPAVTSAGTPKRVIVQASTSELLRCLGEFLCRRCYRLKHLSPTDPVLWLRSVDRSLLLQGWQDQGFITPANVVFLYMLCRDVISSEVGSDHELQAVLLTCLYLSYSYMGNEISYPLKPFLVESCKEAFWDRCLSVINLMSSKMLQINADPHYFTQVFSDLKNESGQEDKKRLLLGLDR

NCI-H226 = test: Antiproliferative activity against human NCI-H226 cells after 3 days by sulforhodamine B assay; assay type: functional; conditions: NCI-H226, 72 h; summary of the method: as §1
[24] = target: Macrophage-stimulating protein receptor (Homo sapiens) (UniProt Q04912); test: Inhibition of human Ron assessed as residual activity at 1 uM relative to control
[25] = target: T2, Cyclin-dependent kinase 1/cyclin B1 (Homo sapiens) (UniProt P06493+P14635); test: Inhibition of human CDK1/cyclinB assessed as residual activity at 1 uM relative to control; assay type: protein-complex assay
T2 sequence (P06493 whole entry, looked up): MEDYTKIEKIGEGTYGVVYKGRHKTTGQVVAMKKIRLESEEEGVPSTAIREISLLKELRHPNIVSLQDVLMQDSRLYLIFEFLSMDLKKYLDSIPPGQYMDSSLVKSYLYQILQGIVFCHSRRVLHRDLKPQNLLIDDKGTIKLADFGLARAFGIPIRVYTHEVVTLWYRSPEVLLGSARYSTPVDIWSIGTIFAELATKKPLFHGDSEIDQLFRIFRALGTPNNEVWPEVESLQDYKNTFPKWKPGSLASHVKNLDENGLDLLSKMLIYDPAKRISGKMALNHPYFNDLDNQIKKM
T2 sequence (P14635 whole entry, looked up): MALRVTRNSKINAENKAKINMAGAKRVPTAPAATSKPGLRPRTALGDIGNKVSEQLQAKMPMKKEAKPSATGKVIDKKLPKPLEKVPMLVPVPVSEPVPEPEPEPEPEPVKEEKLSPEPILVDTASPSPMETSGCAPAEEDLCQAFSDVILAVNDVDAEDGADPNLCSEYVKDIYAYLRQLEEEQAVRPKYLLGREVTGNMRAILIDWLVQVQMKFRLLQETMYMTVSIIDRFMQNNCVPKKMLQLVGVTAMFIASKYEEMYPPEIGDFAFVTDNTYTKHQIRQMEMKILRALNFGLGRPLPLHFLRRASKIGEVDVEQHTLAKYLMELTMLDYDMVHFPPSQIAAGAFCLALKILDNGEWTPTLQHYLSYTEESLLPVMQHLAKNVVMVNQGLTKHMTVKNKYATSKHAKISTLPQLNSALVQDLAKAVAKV

[26] = Antiproliferative activity against human UO31 cells after 3 days by sulforhodamine B assay; assay type: functional; conditions: UO-31, 72 h
[27] = target: T2, Cyclin-dependent kinase 1/cyclin B1 (Homo sapiens); test: Inhibition of CDK1/CycB1 (unknown origin) assessed as residual activity at 1 uM relative to control; assay type: protein-complex assay

What does the source list for O=C1Nc2ncccc2/C1=C1/Nc2ncccc2C1=O?
Activity [1]: 108%; Activity [2]: 94%; Activity [3]: 92%; Activity [4]: 105%; Activity [5]: 113%; Activity [6]: 132%; Activity [7]: 61%; Activity [8]: 65%; GI50 (SNB-19): 0.517 µM; Activity [9]: 114%; Activity (MCF7): 12.87%; Activity [10]: 107%; Activity [11]: 92%; Activity [12]: 80%; Activity [13]: 90%; Activity [14]: 83%; GI50 [15]: 2.47 µM; Activity [16]: 69%; Activity [17]: 93%; Activity [18]: 99%; Activity [19]: 91%; Activity [20]: 102%; Activity [21]: 97%; IC50 (HT-29): 2 µM; Activity [22]: 96%; Activity [23]: 96%; GI50 (NCI-H226): 1.42 µM; Activity [24]: 101%; Activity [25]: 101%; GI50 [26]: 1.07 µM; Activity [27]: 70%
